Measured values as given in the M2OR odorant receptor database.
Changes are numbered by the printed parent chain.

Key:
Settings in all cases: stereoisomer not certain
OR4S2 (Homo sapiens) = molecular target: T1, OR4S2 (Homo sapiens) (UniProt Q8NH73)
T1 sequence (whole entry): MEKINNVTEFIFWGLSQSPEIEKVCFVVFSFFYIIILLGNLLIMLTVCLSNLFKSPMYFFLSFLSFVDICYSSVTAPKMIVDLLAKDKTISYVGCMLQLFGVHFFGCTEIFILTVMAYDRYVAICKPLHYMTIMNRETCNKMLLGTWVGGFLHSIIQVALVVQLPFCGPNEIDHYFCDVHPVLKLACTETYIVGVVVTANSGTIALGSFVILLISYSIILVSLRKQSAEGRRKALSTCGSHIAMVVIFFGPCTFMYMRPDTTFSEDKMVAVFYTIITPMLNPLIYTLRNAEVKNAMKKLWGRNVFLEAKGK
Summary of the method: (§1)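 Each entry records the cell line, G-protein, co-transfected protein and tags used. Methods varied with the source, often transient luciferase assays in mammalian cell lines. A receptor–molecule pair is called responsive (active) if the original authors judged its signal statistically different from baseline and non-responsive (inactive) otherwise.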

OR4X1 (Homo sapiens) = molecular target: T2, OR4X1 (Homo sapiens) (UniProt Q8NH49)
T2 sequence (whole entry): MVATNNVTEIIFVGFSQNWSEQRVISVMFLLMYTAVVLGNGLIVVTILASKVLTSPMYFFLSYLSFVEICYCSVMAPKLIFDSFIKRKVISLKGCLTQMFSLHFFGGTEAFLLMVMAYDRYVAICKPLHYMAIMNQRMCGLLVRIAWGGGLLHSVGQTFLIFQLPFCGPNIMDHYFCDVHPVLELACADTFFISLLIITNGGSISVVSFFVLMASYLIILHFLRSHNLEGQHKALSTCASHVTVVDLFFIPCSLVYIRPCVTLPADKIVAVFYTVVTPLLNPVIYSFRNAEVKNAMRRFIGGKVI
Summary of the method: as §1

OR4X2 (Homo sapiens) = molecular target: T3, OR4X2 (Homo sapiens) (UniProt Q8NGF9)
T3 sequence (whole entry): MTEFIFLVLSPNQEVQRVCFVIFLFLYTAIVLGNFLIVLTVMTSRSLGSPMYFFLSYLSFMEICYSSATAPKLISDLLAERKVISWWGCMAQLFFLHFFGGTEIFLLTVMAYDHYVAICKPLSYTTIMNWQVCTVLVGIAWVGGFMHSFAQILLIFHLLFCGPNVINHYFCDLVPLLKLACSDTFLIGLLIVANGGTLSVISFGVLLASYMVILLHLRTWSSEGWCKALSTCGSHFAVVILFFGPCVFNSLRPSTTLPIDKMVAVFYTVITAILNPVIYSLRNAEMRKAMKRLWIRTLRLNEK
Summary of the method: as §1

OR51A2 (Homo sapiens) = molecular target: T4, OR51A2 (Homo sapiens) (UniProt Q8NGJ7)
T4 sequence (whole entry): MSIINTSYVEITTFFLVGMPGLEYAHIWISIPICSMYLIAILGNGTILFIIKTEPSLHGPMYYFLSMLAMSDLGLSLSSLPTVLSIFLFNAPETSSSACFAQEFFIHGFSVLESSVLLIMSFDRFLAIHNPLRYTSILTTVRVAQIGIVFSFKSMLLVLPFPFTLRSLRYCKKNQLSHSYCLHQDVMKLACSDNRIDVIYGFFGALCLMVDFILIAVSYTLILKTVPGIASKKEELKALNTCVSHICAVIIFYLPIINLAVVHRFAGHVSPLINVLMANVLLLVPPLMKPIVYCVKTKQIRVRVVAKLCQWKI
Summary of the method: as §1

OR51A4 (Homo sapiens) = molecular target: T5, OR51A4 (Homo sapiens) (UniProt Q8NGJ6)
T5 sequence (whole entry): T4 sequence (whole entry) with G59E, T94I, S97N, S167N, P227L, E235Q, G267R, M288T, K289N, W311R
Summary of the method: as §1

OR51A7 (Homo sapiens) = molecular target: T6, OR51A7 (Homo sapiens) (UniProt Q8NH64)
T6 sequence (whole entry): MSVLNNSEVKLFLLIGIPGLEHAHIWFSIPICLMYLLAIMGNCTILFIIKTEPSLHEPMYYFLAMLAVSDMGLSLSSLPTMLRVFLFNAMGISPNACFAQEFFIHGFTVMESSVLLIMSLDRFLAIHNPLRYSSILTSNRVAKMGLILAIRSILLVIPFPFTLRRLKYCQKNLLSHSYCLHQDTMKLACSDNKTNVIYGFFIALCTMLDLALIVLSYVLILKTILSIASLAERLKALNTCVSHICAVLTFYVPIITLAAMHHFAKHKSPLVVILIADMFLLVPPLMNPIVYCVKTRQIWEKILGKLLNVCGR
Summary of the method: as §1

OR51B2 (Homo sapiens) = molecular target: T7, OR51B2 (Homo sapiens) (UniProt Q9Y5P1)
T7 sequence (whole entry): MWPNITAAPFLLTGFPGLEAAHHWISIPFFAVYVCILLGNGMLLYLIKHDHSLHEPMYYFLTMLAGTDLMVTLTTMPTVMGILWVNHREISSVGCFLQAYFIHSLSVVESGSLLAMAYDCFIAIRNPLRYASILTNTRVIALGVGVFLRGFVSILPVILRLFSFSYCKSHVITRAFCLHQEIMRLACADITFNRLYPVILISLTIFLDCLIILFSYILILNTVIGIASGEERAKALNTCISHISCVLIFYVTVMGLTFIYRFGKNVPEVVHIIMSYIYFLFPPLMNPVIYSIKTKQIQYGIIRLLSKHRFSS
Summary of the method: as §1

OR51B4 (Homo sapiens) = molecular target: T8, OR51B4 (Homo sapiens) (UniProt Q9Y5P0)
T8 sequence (whole entry): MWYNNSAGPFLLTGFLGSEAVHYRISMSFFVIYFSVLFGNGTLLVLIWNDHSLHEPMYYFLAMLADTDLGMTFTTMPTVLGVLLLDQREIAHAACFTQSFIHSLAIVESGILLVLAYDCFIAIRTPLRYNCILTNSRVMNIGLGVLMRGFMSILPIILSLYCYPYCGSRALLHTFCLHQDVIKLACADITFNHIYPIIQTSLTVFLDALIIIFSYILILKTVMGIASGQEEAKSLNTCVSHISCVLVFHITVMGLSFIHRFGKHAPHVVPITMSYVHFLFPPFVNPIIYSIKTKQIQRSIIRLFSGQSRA
Summary of the method: as §1

OR51B5 (Homo sapiens) = molecular target: T9, OR51B5 (Homo sapiens) (UniProt Q9H339)
T9 sequence (whole entry): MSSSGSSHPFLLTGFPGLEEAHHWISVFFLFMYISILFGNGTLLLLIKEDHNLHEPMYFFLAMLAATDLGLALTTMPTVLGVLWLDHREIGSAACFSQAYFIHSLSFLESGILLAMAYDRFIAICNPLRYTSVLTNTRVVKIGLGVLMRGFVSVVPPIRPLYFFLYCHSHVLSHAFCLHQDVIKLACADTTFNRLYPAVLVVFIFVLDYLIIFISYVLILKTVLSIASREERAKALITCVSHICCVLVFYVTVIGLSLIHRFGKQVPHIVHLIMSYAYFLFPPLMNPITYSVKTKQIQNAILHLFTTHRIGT
Summary of the method: as §1

OR51B6 (Homo sapiens) = molecular target: T10, OR51B6 (Homo sapiens) (UniProt Q9H340)
T10 sequence (whole entry): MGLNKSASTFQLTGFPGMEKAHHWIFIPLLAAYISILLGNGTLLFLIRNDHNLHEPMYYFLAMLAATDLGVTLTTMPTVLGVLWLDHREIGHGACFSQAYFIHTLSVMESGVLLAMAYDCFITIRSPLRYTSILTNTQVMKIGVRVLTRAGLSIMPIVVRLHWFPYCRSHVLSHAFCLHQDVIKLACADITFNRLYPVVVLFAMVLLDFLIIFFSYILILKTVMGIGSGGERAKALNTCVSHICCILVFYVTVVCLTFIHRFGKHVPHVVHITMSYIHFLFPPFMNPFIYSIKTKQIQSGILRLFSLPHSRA
Summary of the method: as §1

OR51D1 (Homo sapiens) = molecular target: T11, OR51D1 (Homo sapiens) (UniProt Q8NGF3)
T11 sequence (whole entry): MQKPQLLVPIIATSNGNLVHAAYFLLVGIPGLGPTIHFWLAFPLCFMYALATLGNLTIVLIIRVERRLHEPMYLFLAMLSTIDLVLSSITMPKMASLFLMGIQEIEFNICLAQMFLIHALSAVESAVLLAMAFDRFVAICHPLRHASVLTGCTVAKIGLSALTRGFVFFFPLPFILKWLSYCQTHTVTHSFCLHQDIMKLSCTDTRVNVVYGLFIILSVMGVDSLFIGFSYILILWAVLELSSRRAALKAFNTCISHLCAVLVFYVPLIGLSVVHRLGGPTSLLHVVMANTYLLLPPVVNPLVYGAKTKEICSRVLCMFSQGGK
Summary of the method: as §1

OR51E1 (Homo sapiens) = molecular target: T12, OR51E1 (Homo sapiens) (UniProt Q8TCB6)
T12 sequence (whole entry): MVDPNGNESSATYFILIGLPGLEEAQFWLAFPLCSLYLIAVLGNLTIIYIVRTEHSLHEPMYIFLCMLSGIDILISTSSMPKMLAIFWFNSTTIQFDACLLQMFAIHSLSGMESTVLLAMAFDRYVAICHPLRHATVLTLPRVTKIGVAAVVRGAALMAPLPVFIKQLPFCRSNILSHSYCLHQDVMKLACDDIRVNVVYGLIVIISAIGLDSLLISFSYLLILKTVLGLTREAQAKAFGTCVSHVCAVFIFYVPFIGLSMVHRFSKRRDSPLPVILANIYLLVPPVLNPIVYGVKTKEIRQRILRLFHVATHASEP
Summary of the method: as §1

OR51E2 (Homo sapiens) = molecular target: T13, OR51E2 (Homo sapiens) (UniProt Q9H255)
T13 sequence (whole entry): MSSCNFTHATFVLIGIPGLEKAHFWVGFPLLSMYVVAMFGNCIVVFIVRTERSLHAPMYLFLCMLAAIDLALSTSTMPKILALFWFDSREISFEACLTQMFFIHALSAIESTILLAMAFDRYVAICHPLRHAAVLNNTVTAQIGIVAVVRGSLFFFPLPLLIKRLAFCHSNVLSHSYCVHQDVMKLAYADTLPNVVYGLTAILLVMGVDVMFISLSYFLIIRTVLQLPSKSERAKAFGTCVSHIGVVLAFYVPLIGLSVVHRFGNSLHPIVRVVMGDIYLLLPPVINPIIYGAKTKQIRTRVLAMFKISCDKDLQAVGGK
Summary of the method: as §1

OR51F1 (Homo sapiens) = molecular target: T14, OR51F1 (Homo sapiens) (UniProt A6NGY5)
T14 sequence (whole entry): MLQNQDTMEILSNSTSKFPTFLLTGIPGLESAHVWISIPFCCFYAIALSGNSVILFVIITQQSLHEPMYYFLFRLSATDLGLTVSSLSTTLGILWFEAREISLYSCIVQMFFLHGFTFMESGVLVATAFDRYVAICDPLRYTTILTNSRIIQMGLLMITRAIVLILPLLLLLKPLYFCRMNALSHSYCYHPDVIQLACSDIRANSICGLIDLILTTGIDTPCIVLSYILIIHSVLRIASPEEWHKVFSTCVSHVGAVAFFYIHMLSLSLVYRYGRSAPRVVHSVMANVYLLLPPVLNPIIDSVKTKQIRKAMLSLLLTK
Summary of the method: as §1

OR51F2 (Homo sapiens) = molecular target: T15, OR51F2 (Homo sapiens) (UniProt Q8NH61)
T15 sequence (whole entry): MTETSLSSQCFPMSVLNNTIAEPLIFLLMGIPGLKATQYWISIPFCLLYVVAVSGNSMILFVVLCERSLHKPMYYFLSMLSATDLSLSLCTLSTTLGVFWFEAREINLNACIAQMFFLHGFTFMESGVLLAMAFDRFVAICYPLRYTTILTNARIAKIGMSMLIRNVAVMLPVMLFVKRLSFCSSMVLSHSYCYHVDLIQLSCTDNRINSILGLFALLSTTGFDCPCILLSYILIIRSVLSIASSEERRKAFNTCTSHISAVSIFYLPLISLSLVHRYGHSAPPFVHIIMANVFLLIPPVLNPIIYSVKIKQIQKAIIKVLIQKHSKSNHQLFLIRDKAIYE
Summary of the method: as §1

OR51G1 (Homo sapiens) = molecular target: T16, OR51G1 (Homo sapiens) (UniProt Q8NGK1)
T16 sequence (whole entry): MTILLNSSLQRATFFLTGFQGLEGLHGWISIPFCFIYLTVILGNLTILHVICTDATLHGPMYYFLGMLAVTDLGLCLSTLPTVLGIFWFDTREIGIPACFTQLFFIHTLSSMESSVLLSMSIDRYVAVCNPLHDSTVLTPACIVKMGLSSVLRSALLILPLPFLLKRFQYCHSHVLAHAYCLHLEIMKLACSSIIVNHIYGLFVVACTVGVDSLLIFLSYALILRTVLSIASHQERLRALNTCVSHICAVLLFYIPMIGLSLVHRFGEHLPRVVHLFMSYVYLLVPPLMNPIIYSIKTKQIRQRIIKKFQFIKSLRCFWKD
Summary of the method: as §1

OR51G2 (Homo sapiens) = molecular target: T17, OR51G2 (Homo sapiens) (UniProt Q8NGK0)
T17 sequence (whole entry): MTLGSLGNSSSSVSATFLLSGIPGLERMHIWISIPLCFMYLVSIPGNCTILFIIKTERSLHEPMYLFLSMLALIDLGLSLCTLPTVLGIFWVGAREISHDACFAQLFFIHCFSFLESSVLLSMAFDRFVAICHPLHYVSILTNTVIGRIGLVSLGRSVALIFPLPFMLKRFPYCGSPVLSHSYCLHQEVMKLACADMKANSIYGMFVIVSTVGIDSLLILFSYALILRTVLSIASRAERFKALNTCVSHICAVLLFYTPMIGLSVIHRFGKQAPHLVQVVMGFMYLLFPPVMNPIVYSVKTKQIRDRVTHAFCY
Summary of the method: as §1

OR51I1 (Homo sapiens) = molecular target: T18, OR51I1 (Homo sapiens) (UniProt Q9H343)
T18 sequence (whole entry): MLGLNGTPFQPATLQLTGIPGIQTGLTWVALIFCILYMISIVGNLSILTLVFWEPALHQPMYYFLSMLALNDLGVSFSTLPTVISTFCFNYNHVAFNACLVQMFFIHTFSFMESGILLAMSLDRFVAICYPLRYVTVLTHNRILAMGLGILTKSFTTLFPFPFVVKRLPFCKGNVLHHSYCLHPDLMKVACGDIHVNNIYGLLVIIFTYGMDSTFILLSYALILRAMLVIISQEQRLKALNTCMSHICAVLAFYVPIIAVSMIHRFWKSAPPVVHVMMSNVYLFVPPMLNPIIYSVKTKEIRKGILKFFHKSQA
Summary of the method: as §1

Measured: odorant receptor agonist call

CCCCC(S)C(C)CO (stereo not drawn)
inactive: all assays above
